Experiments:
MCF7 [1] = assay: Growth inhibition of human MCF7 cells at 50 uM after 48 hrs by sulpharhodamine B assay; assay type: functional; conditions: MCF7, 48 h, read-out: GI
Procedure, shortened: (§1)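 This is the SRB protein-stain assay on adherent cells in RPMI-1640/MEM with 10% FCS. Each compound in DMSO (vehicle <0.2%) was applied at a single fixed concentration for 48 h. Cells were fixed with TCA and stained with SRB, and the dye was solubilised in Tris and read at 570/620 nm. Percent growth inhibition is relative to vehicle-treated controls, reported as mean ± SD of three experiments run in triplicate.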

A549 [2] = assay: Growth inhibition of human A549 cells at 50 uM after 48 hrs by sulpharhodamine B assay; assay type: functional; conditions: A549, 48 h, read-out: GI; procedure, shortened: as §1
PC-3 [3] = assay: Growth inhibition of human PC3 cells at 50 uM after 48 hrs by sulpharhodamine B assay; assay type: functional; conditions: PC-3, 48 h, read-out: GI
Procedure, shortened: (§2)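 Cells grown in RPMI-1640/MEM with 10% FCS, penicillin/streptomycin, 37 °C, 5% CO2. Seeded in 96-well plates, allowed to adhere overnight, then exposed 48 h to analogs in DMSO (vehicle <0.2% in controls). TCA-fixed, stained with 0.4% SRB in 1% acetic acid, dye solubilized in 10 mM Tris base, OD 570 nm (ref 620 nm). Mean ± SD of three experiments run in triplicate.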

OVCAR-5 [4] = assay: Growth inhibition of human OVCAR5 cells at 50 uM after 48 hrs by sulpharhodamine B assay; assay type: functional; conditions: OVCAR-5, 48 h, read-out: GI; procedure, shortened: as §1
IMR-32 [5] = assay: Growth inhibition of human IMR32 cells at 50 uM after 48 hrs by sulpharhodamine B assay; assay type: functional; conditions: IMR-32, 48 h, read-out: GI; procedure, shortened: as §1
HeLa [6] = assay: Growth inhibition of human HeLa cells at 50 uM after 48 hrs by sulpharhodamine B assay; assay type: functional; conditions: read-out: GI; procedure, shortened: as §1
THP-1 [7] = assay: Growth inhibition of human THP1 cells at 50 uM after 48 hrs by sulpharhodamine B assay; assay type: functional; conditions: THP-1, 48 h, read-out: GI; procedure, shortened: as §2
MCF7 [8] = assay: Growth inhibition of human MCF7 cells at 30 uM after 48 hrs by sulpharhodamine B assay; assay type: functional; conditions: MCF7, 48 h, read-out: GI; procedure, shortened: as §1
A549 [9] = assay: Growth inhibition of human A549 cells at 30 uM after 48 hrs by sulpharhodamine B assay; assay type: functional; conditions: A549, 48 h, read-out: GI; procedure, shortened: as §1
PC-3 [10] = assay: Growth inhibition of human PC3 cells at 30 uM after 48 hrs by sulpharhodamine B assay; assay type: functional; conditions: PC-3, 48 h, read-out: GI; procedure, shortened: as §2
OVCAR-5 [11] = assay: Growth inhibition of human OVCAR5 cells at 30 uM after 48 hrs by sulpharhodamine B assay; assay type: functional; conditions: OVCAR-5, 48 h, read-out: GI; procedure, shortened: as §1
IMR-32 [12] = assay: Growth inhibition of human IMR32 cells at 30 uM after 48 hrs by sulpharhodamine B assay; assay type: functional; conditions: IMR-32, 48 h, read-out: GI; procedure, shortened: as §1
HeLa [13] = assay: Growth inhibition of human HeLa cells at 30 uM after 48 hrs by sulpharhodamine B assay; assay type: functional; conditions: read-out: GI; procedure, shortened: as §1
THP-1 [14] = assay: Growth inhibition of human THP1 cells at 30 uM after 48 hrs by sulpharhodamine B assay; assay type: functional; conditions: THP-1, 48 h, read-out: GI; procedure, shortened: as §2
HEp-2 [15] = assay: Growth inhibition of human Hep2 cells at 50 uM after 48 hrs by sulpharhodamine B assay; assay type: functional; conditions: HEp-2, 48 h, read-out: GI; procedure, shortened: as §1
HEp-2 [16] = assay: Growth inhibition of human Hep2 cells at 30 uM after 48 hrs by sulpharhodamine B assay; assay type: functional; conditions: HEp-2, 48 h, read-out: GI; procedure, shortened: as §1
T47D = assay: Cytotoxicity against human T47D cells; assay type: functional, cell-based
A549 [17] = assay: Growth inhibition of human A549 cells at 20 uM after 48 hrs by sulpharhodamine B assay; assay type: functional; conditions: A549, 48 h, read-out: GI; procedure, shortened: as §1
PC-3 [18] = assay: Growth inhibition of human PC3 cells at 20 uM after 48 hrs by sulpharhodamine B assay; assay type: functional; conditions: PC-3, 48 h, read-out: GI; procedure, shortened: as §1
OVCAR-5 [19] = assay: Growth inhibition of human OVCAR5 cells at 20 uM after 48 hrs by sulpharhodamine B assay; assay type: functional; conditions: OVCAR-5, 48 h, read-out: GI
Procedure, shortened: (§3)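 Cells grown at 37 °C, 5% CO2 in RPMI-1640/MEM with 10% FCS and penicillin/streptomycin, then seeded in 96-well plates and allowed to adhere overnight. Compound was added in DMSO (vehicle <0.2% in untreated controls) and incubated 48 h. Cells were fixed with ice-cold TCA, stained with 0.4% SRB in 1% acetic acid, and the dye solubilised in 10 mM Tris-base. OD read at 570 nm (reference 620 nm).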

IMR-32 [20] = assay: Growth inhibition of human IMR32 cells at 20 uM after 48 hrs by sulpharhodamine B assay; assay type: functional; conditions: IMR-32, 48 h, read-out: GI; procedure, shortened: as §1
HeLa [21] = assay: Growth inhibition of human HeLa cells at 20 uM after 48 hrs by sulpharhodamine B assay; assay type: functional; conditions: read-out: GI; procedure, shortened: as §3
THP-1 [22] = assay: Growth inhibition of human THP1 cells at 20 uM after 48 hrs by sulpharhodamine B assay; assay type: functional; conditions: THP-1, 48 h, read-out: GI; procedure, shortened: as §2
DU-145 = assay: Growth inhibition of human DU145 cells at 20 uM after 48 hrs by sulpharhodamine B assay; assay type: functional; conditions: DU-145, 48 h, read-out: GI; procedure, shortened: as §1
HCT-15 = assay: Growth inhibition of human HCT15 cells at 20 uM after 48 hrs by sulpharhodamine B assay; assay type: functional; conditions: HCT-15, 48 h, read-out: GI; procedure, shortened: as §1

C=C[C@@](C)(/C=C/c1ccc(O)cc1)CCC=C(C)C [BAKUCHIOL]
inhibition of growth at 50 µM (MCF7 [1]): 63% | inhibition of growth at 50 µM (A549 [2]): 63% | inhibition of growth at 50 µM (PC-3 [3]): 58% | inhibition of growth at 50 µM (OVCAR-5 [4]): 66% | inhibition of growth at 50 µM (IMR-32 [5]): 58% | inhibition of growth at 50 µM (HeLa [6]): 55% | inhibition of growth at 50 µM (THP-1 [7]): 74% | inhibition of growth at 30 µM (MCF7 [8]): 33% | inhibition of growth at 30 µM (A549 [9]): 30% | inhibition of growth at 30 µM (PC-3 [10]): 21% | inhibition of growth at 30 µM (OVCAR-5 [11]): 25% | inhibition of growth at 30 µM (IMR-32 [12]): 31% | inhibition of growth at 30 µM (HeLa [13]): 20% | inhibition of growth at 30 µM (THP-1 [14]): 44% | inhibition of growth at 50 µM (HEp-2 [15]): 53% | inhibition of growth at 30 µM (HEp-2 [16]): 20% | IC50 (T47D): 28.9 µM

O=c1[nH]cc(F)c(=O)[nH]1 [FLUOROURACIL]
inhibition of growth at 20 µM (A549 [17]): 76% | inhibition of growth at 20 µM (PC-3 [18]): 75% | inhibition of growth at 20 µM (OVCAR-5 [19]): 75% | inhibition of growth at 20 µM (IMR-32 [20]): 79% | inhibition of growth at 20 µM (HeLa [21]): 71% | inhibition of growth at 20 µM (THP-1 [22]): 85% | inhibition of growth at 20 µM (DU-145): 75% | inhibition of growth at 20 µM (HCT-15): 63%
